Active and inactive are the calls of the source. No cut-off for these calls is given here.
Tests used:
Heme [1] = experiment: Binding affinity to heme in DMSO assessed as equilibrium constant by UV-visible spectrophotometry; parameters: scale not given here
Summary of the method: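 Haem titrations were run in buffered 40% DMSO so that haem stays monomeric and aggregation and μ-oxo dimer formation are minimised. Binding data were fitted mathematically to two alternative binding-process models to pick the best fit.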

Plasmodium yoelii [2] = experiment: Antimalarial activity as ED100 in peripheral blood against Plasmodium yoelii 17X infected CD1 mice (Mus musculus) after 4 days; type: functional
Plasmodium falciparum [3] = experiment: Antimalarial activity against chloroquine-sensitive Plasmodium falciparum 3D7 in human erythrocytes after 48 hrs by [3H]hypoxanthine uptake; type: functional, organism-based
Summary of the method: (§1)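 P. falciparum grown in human erythrocytes in RPMI 1640 with 25 mM HEPES, 32 mM NaHCO3 and 10% human serum, gassed 3% O2/4% CO2/93% N2. Assay at 2% parasitemia, 0.5% hematocrit, drug stocks in DMSO diluted in medium, in triplicate. After 24 h at 37 °C, [3H]-hypoxanthine added and incubation continued 24 h. Scintillation counting; IC50 by probit interpolation of log dose-response, three independent experiments.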

Plasmodium falciparum [4] = experiment: Antimalarial activity against chloroquine-sensitive Plasmodium falciparum HB3 in human erythrocytes after 48 hrs by [3H]hypoxanthine uptake; type: functional, organism-based; summary of the method: as §1
Plasmodium berghei = experiment: Antimalarial activity as reduced parasitaemia against Plasmodium berghei ANKA infected CD1 mice (Mus musculus) after 4 days; type: functional; conditions: 96 h
Summary of the method: (§2)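 Standard Peters 4-day test in female age-matched CD1 mice, randomised into groups of 5. Mice were infected iv on day 0 with 6.4 × 10^6 or 10.0 × 10^6 parasites (P. berghei or P. yoelii) from infected donors. Peripheral-blood parasitaemia was read by flow cytometry at day 4 and compared with vehicle-treated groups. Doses ranged up to 40 mg/kg.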

Plasmodium falciparum [5] = experiment: Antimalarial activity against chloroquine-resistant Plasmodium falciparum K1 in human erythrocytes after 48 hrs by [3H]hypoxanthine uptake; type: functional, organism-based; summary of the method: as §1
Plasmodium yoelii [6] = experiment: Antimalarial activity as reduced parasitaemia against Plasmodium yoelii 17X infected CD1 mice (Mus musculus) after 4 days; type: functional; conditions: 96 h
Plasmodium yoelii [7] = experiment: Antimalarial activity as reduced parasitaemia at day 4 against Plasmodium yoelii 17X infected CD1 mice (Mus musculus) at 40 mg/kg; type: functional, organism-based; parameters: dose 40 mg/kg; summary of the method: as §2
Heme [8] = experiment: Binding affinity to heme in 12 mM SDS surfactant assessed as equilibrium constant by UV-visible spectrophotometry

CCN(CC)Cc1cc(Nc2ccnc3cc(Cl)ccc23)ccc1O.Cl
Activity (Heme [1]): 4.4
Activity (Plasmodium yoelii [2]): >40 mg/kg
IC50 (Plasmodium falciparum [3]): 0.0112 µM
IC50 (Plasmodium falciparum [4]): 0.0096 µM
ED50 (Plasmodium berghei): 2.1 mg/kg
ED90 (Plasmodium berghei): 3.2 mg/kg
IC50 (Plasmodium falciparum [5]): 0.0155 µM
ED50 (Plasmodium yoelii [6]): 2.6 mg/kg
ED90 (Plasmodium yoelii [6]): 3.7 mg/kg

C=C[C@H]1CN2CC[C@H]1C[C@H]2[C@H](O)c1ccnc2ccc(OC)cc12
Activity (Heme [1]): 4.4

CC(C)(C)NCc1cc(Nc2ccnc3cc(Cl)ccc23)ccc1F
Activity (Plasmodium yoelii [7]): inactive

OC(c1cc(C(F)(F)F)nc2c(C(F)(F)F)cccc12)C1CCCCN1 (stereo not drawn)
Activity (Heme [1]): 3.84

c1ccncc1
Activity (Heme [8]): 2.24

— ChEMBL document CHEMBL1140918, “Candidate selection and preclinical evaluation of N-tert-butyl isoquine (GSK369796), an affordable and effective 4-aminoquinoline antimalarial for the 21st century” (J Med Chem, 2009)
